ROCK2 inh – inhibitors of human Rho kinase 2; O75116; purified ROCK2, Kinase-Glo ATP depletion luminescence; inhibition, % at 6 µM; 60,000 compounds, 0.35% hits; AID 604;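 active means inhibition above the screen-wide mean inhibition plus 3 SD, cut at about 18% in these data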;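 further: plate controls were DMSO wells for no effect and Y-27632 control wells after no-enzyme background subtraction for full effect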
PKA inh – inhibitors of human protein kinase A; P17612; PKA Kemptide phosphorylation, Kinase-Glo ATP luminescence; inhibition, % at 6 µM; 65,000 compounds, 0.1% hits; AID 524;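 active means inhibition above the screen-wide mean inhibition plus 3 SD, cut at about 21% in these data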
JNK3 inh – inhibitors of human JNK3 kinase; P53779; purified JNK3 kinase activity, HTS; inhibition, % at 8 µM; 60,000 compounds, 0.61% hits; AID 746; in the data active means inhibition above about 17%;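 further: 0% = DMSO and 100% = reference inhibitor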
Target sequence (P53779 whole entry, looked up): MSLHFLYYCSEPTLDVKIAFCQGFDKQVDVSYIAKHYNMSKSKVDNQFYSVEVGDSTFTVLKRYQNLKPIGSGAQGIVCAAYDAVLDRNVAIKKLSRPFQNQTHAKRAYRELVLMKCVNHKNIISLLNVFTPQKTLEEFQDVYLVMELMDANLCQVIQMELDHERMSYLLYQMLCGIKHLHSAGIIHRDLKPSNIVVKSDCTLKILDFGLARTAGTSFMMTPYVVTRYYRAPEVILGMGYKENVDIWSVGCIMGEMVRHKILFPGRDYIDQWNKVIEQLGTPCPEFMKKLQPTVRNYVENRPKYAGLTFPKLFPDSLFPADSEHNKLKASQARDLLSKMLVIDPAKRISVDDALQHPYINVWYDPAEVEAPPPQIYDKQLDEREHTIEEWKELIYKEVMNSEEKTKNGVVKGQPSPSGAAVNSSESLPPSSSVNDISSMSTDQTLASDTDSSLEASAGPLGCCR
SF1 activator – activates the human nuclear receptor SF-1. CHO-K1 Gal4-SF-1 LBD luciferase reporter; % increase over DMSO SF-1-specific signal. activation, % at 10 µM. 65,000 compounds, 1.9% hits. AID 522;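 active means activation above the mean activation of all tested compounds plus 3 SD, cut at about 50% in these data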
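Test system: transient Gal4-SF-1 LBD reporter, CHO-K1; Amount: 4,000 CHO-K1 cells per well; Doses: 10 µM only; Timing: compound exposure 20 h at 37 °C; Signal: luciferase light emission; Read-out basis: percent activation relative to DMSO median and mock-transfected background; Control set: DMSO negative control and −SF1 background wells; Replicates: one test per compound.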
RORa activator – activators of human nuclear receptor RORA; P35398; CHO-K1 Gal4-RORA LBD luciferase reporter, luminescence; percent increase over mock-subtracted basal signal; AID 560; activation, % at 10 µM; 65,000 compounds, 1.5% hits;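 active means activation above the mean of all tested compounds plus 3 SD, cut at about 49% in these data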;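 further: 0% = DMSO-treated RORA cells and 100% = added signal equal to DMSO minus mock-transfected cells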
MT1-MMP txn act – MT1-MMP promoter transcription activation | HT1080 MT1-MMP promoter luciferase reporter, luminescence, overnight; hits give high values | activation factor at 10 µM | 86,000 compounds, 0.16% hits | AID 750;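 active means activation factor of at least 2 for MT1-MMP transcription at 10 µM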
* hit, by the source's call; / = no result shown. Shown are actives, neighbours in structure and some others; about 2.5% of the full set was active somewhere.

SMILES	ROCK2 inh	PKA inh	JNK3 inh	SF1 activator	RORa activator	MT1-MMP txn act
CCOC(=O)CN1C(=O)SC(CC(=O)Nc2nccs2)C1=O (stereo not given)	/	10.4	/	-1.5	-17.1	/
C=C(CC1([C@@H](NP(=O)(c2ccccc2)c2ccccc2)[C@H]2C[C@@H]2CCN(C(=O)OCC)S(=O)(=O)c2ccc(C)cc2)CC1)c1ccccc1	/	/	/	/	/	1.1
Clc1ccc(OCCN2CCN(c3ncnc4sccc34)CC2)cc1	10.0	36.1*	-1.9	-89.7	-80.9	1.1
O=C(CSc1nnc2ccccn12)c1ccc2c(c1)OCCO2	0.4	1.9	2.1	63.5*	50.6*	1.4
O=C(Nc1ccc(-c2cn3ccsc3n2)cc1)C1CCCC1	-6.9	-4.3	0.5	58.5*	29.9	0.5
CCn1c(C(C)NC(C)=O)nc2ccccc21 (stereo not given)	2.1	6.2	31.0*	11.2	-15.8	/
O=C(NCCc1c[nH]c2ccccc12)[C@H]1C[C@@H]1[C@H](NP(=O)(c1ccccc1)c1ccccc1)c1ccccc1	/	/	/	/	/	1
CCOC(=O)c1cnc(-c2ccccc2)nc1N(C)C	/	/	/	/	/	1.8
O=c1[nH]cnc2cc(-c3ccccc3)sc12	10.0	15.2	8.9	56.0*	18.3	1.4
O=c1c2ccccc2nc2n1CCCCN2	6.0	12.2	21.0*	5.1	0.6	1.1
Cc1ccccc1-c1noc(-c2ccc(Cl)cc2)n1	/	/	/	/	/	2.1*
Cn1c(C(C#N)C(=O)c2ccco2)nc2ccccc21 (stereo not given)	3.1	5.8	-4.6	59.4*	67.2*	1.9
COc1ccc(-c2cc(-c3ccccc3O)[nH]n2)cc1	/	/	/	/	/	2.5*
O=CNC1CCCc2c1[nH]c1ccc(Cl)cc21 (stereo not given)	7.3	9.2	-1.4	0.6	4.0	1.4
COc1ccc(-c2nnc(SCC(=O)N(Cc3ccccc3)C(C)(C)C)o2)cc1OC	4.3	6.0	6.8	22.2	-11.2	1.1
O=C1OC(N2CCN(Cc3ccccc3)CC2)c2ccccc21 (stereo not given)	2.9	10.9	-3.1	-16.3	69.1*	1.2
CC(C)NC(=O)c1cc(-c2ccc(Br)cc2)on1	1.9	4.5	-2.0	34.6	66.2*	5.1*
c1ccc(Cc2nnc(-c3ccccc3)o2)cc1	8.1	13.9	-1.8	44.9	50.5*	1.3
Cc1ccc(-c2nnc(-c3ccc(NC(=O)c4ccco4)cc3)o2)cc1	2.5	6.2	-3.0	1.9	1.1	1.1
NC(=O)c1c(NC(=O)c2cccs2)sc2c1CCCCCC2	7.7	9.1	2.8	45.4	55.8*	1.5
COCCn1c(COc2ccc(C)cc2)nc2ccccc21	2.2	8.6	-3.8	49.9*	40.0	1.2
Cc1nc2ccc(C(=O)c3ccccc3)cc2[nH]1	5.6	11.4	9.1	56.9*	12.6	1.4
c1ccc(-c2nc3ccccc3s2)nc1	1.2	4.1	0.0	59.9*	34.2	0.8
O=C(OC1CCCCC1)c1ccc(NC(=O)c2ccco2)cc1	1.6	4.3	-1.6	59.5*	49.3*	1.5
CCCn1nnc(NC(=O)c2cccc(OCC)c2)n1	7.0	7.9	5.1	66.2*	51.5*	1.3
SMILES	ROCK2 inh	PKA inh	JNK3 inh	SF1 activator	RORa activator	MT1-MMP txn act
COc1cc(NC(=O)c2ccco2)c(OC)cc1NC(=O)CSc1ncc(-c2ccc(F)cc2)[nH]1	5.9	1.4	-4.6	-21.2	-8.4	1.1
CCCNC(=O)c1ccc(-c2nc3ccccc3s2)s1	/	/	/	/	/	0.6
Cc1ccccc1C(=O)Nc1ccc(Cl)cn1	3.9	9.8	1.4	18.6	56.4*	1.4
C[C@@H]1C=C[C@](Cc2ccccc2)(C(=O)NCCN2CCOCC2)N1C(=O)c1ccccc1	/	/	/	/	/	1
O=c1oc2c3c4c(cc2cc1-c1nc2ccccc2[nH]1)CCCN4CCC3	7.4	9.7	-3.4	44.3	52.1*	1.4
CC(=O)c1ccc(OCC(O)CN2CCN(CC(O)COc3ccc(C(C)=O)cc3)CC2)cc1 (stereo not given)	/	/	/	/	/	1.1
CC(=O)NS(=O)(=O)c1ccc(NC(=O)c2ccc(Br)o2)cc1	/	/	/	/	/	1.2
O=C(Nc1ccccc1)c1ccc(NC2CCCCC2)c(S(=O)(=O)N2CCOCC2)c1	/	/	/	/	/	1.1
COc1cccc(C(=O)NC2CCN(C(=O)N3CCCCC3)CC2)c1	6.3	7.2	3.1	-8.3	-9.5	1.2
COC(=O)c1cccc(C(=O)Nc2cnc3ccccc3c2)n1	11.1	10.4	10.8	97.3*	43.1	1.4
COc1ccccc1OCc1nc2ccccc2[nH]1	0.5	6.8	5.7	52.8*	53.5*	1.1
CN(C)c1ccc(C(=O)OCC(=O)c2cccs2)cc1	/	0.6	/	52.5*	7.4	1.2
CCc1cc2c(=O)n(-c3ccccc3)c(=S)[nH]c2s1	/	/	/	/	/	1.1
O=C(CSc1cn(Cc2ccccc2)c2ccccc12)Nc1nccs1	1.8	-3.4	4.6	84.5*	75.7*	/
COC(=O)[C@@H]1C[C@@H]2CC[C@@H](O)C[C@@H]2N1Cc1ccc(N2CCOCC2)cc1	/	/	/	/	/	1
O=C(CC1(C(F)(F)F)OCCO1)Nc1ccc2c(c1)OCO2	0.5	8.1	-1.5	4.6	9.4	1.2
CC(C)C(=O)Nc1ccc(NC(=O)c2ccccc2Cl)nc1	1.0	8.1	11.0	37.6	61.6*	1.6
Cc1ccc(NC(C(N)=O)c2c(C)[nH]c(=O)[nH]c2=O)cc1 (stereo not given)	4.7	5.9	-0.2	13.9	-6.3	1.2
C#CCCCC(=O)Nc1ccccc1	/	/	/	/	/	1.1
O=C1c2ccccc2C(=O)N1CCCN1CCN(CCCN2C(=O)c3ccccc3C2=O)CC1	/	/	/	/	/	1.3
CSc1nc2ccc(NC(=O)C3CC(=O)N(Cc4ccccc4)C3)cc2s1 (stereo not given)	/	/	/	/	/	1.1
CCn1c(C(C)NC(=O)c2cccs2)nc2ccccc21 (stereo not given)	0.9	-9.1	-3.5	-14.4	-13.7	1
CCCNC(=O)c1cc(-c2ccc(Br)cc2)on1	6.0	5.2	8.7	57.8*	36.6	1.5
COc1cc(NC(=O)CC(C)C)ccc1NC(=O)c1ccco1	2.3	5.8	-5.9	44.1	79.8*	1.3
CSc1nc2c(cnn2-c2ccc(C)c(C)c2)c(=O)[nH]1	4.0	2.5	-3.3	-4.9	4.6	1
CC(=O)COc1ccc2c3c(c(=O)oc2c1C)CCCCC3	3.5	6.4	2.7	53.9*	25.7	1.2
CNC(=O)[C@H](C)/C=C(\I)C(NC(=O)OCc1ccccc1)c1ccc(C(=O)OC)cc1 (stereo not given in full)	/	/	/	/	/	1.1
N#Cc1cccc(NC(=O)CSc2ccccc2)c1	18.6*	11.7	7.0	-2.1	0.8	1
CC(C)(C)c1ccc(-c2conc2N)cc1	-1.6	6.3	1.3	51.6*	23.0	1
c1ccc(Cn2ncc3c2ncn2c(-c4ccncc4)nnc32)cc1	14.2	76.5*	6.6	-11.7	-8.0	1.1

Source: PubChem (several laboratories)
